Tests used:
[1] = system: estrogenic activity; settings: cited from earlier work
[2] = type: in vitro ADME, rat; settings: for detection of ZON metabolite in mucosal and serosal buffers: LC-MS/MS
How it was run: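 Everted 10 cm segments from male, nonpregnant female and gestation day 18–19 pregnant Sprague-Dawley rats: three small-intestine parts plus distal colon. Krebs Ringer bicarbonate, pH 7.4, 95% O₂/5% CO₂, 37°C. Mucosal 25 ml; serosal 25 ml circulated at 5 ml/min. Test compound 10 µM mucosal; both sides sampled 0–60 min. Negative-ESI LC-MS/MS against bile-derived glucuronide standards; mean ± S.D., six experiments.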

[3] = after oral exposure, estimated; cited from earlier work
[4] = system: cell viability; settings: 10 µM, in vitro; cited from earlier work
[5] = ZON 10 µM, 60 min, female colon
[6] = ZON 10 µM, 60 min, female proximal intestine
[7] = ZON 10 µM, 60 min, pregnant female proximal intestine

Q: Which results are given for `C[C@H]1CCC[C@H](O)CCC/C=C/c2cc(O)cc(O)c2C(=O)O1` [α-ZOL, α-Zearalenol]?
A: estrogenic activity relative to ZON [1]: three times more potent; α-ZOL transport to the mucosal side relative to transport to the serosal side ([2]; ZON 10 µM, 60 min): approximately 6 times; α-ZOL mucosal excretion ([2]; ZON 10 µM, 60 min, at most, over all segments): ≤ 0.3 nmol; α-ZOL transport to the serosal side, maximum ([2]; ZON 10 µM, 60 min, colon): approximately 0.05 nmol

Q: Which “detection of ZON metabolite in mucosal and serosal buffers” value (from here on “detection of ZON metabolite”) ([2]; ZON 10 µM, 60 min) does the source give for `CC1CCCC(=O)CCCC=Cc2cc(OC3OC(C(=O)O)C(O)C(O)C3O)cc(OC3OC(C(=O)O)C(O)C(O)C3O)c2C(=O)O1` (stereo not drawn) [zearalenone diglucuronide, Zearalenone diglucuronide] here?
A: too low to quantify

Q: Which ZON uptake [3] does the source give for `C[C@H]1CCCC(=O)CCC/C=C/c2cc(O)cc(O)c2C(=O)O1` [ZON, Zearalenone] here?
A: 80–85%

Q: What about the “effect on cell viability” value [4] of the same compound?
A: not to affect cell viability

Q: What about the “rate of disappearance of ZON from the mucosal compartment” value ([2]; ZON 10 µM in mucosal buffer, all segments) of the same compound?
A: 100 to 200 nmol/h

Q: What about the “amount of ZON transported from the mucosal side to the serosal side” value ([2]; ZON 10 µM, 60 min incubation, distal colon (highest)) of the same compound?
A: approximately 2 nmol

Q: And the recovery at 60 min, 10 µM ([2]; both, rat, pH 7.4)?
A: > 80%

Q: What does the source list for Zearalenone glucuronide [ZON-GA]?
A: ZON-GA mucosal excretion, minimum [2, 5]: 22.55 nmol; ZON-GA serosal transport, maximum [2, 5]: 49.94 nmol; ZON-GA serosal transport, minimum [2, 6]: 1.64 nmol; ZON-GA mucosal excretion, maximum [2, 7]: 85.39 nmol

Q: Which “detection of ZON metabolite” value ([2]; ZON 10 µM, 60 min) does the source give for `C[C@H]1CCC[C@H](O)CCC/C=C/c2cc(O[C@@H]3O[C@H](C(=O)O)[C@@H](O)[C@H](O)[C@H]3O)cc(O)c2C(=O)O1` [β-ZOL-GA, β-Zearalenol glucuronide] here?
A: too low to quantify

Q: Which “α-ZOL-GA mucosal excretion, minimum” value [2, 5] does the source give for `C[C@H]1CCC[C@@H](O)CCC/C=C/c2cc(O[C@@H]3O[C@H](C(=O)O)[C@@H](O)[C@H](O)[C@H]3O)cc(O)c2C(=O)O1` [α-ZOL-GA, α-Zearalenol glucuronide] here?
A: 20.09 nmol

Q: And the “α-ZOL-GA serosal transport, minimum” value [2, 6]?
A: 2.84 nmol

Q: And the “α-ZOL-GA serosal transport, maximum” value ([2]; ZON 10 µM, 60 min, pregnant female colon)?
A: 36.15 nmol

Q: And the “α-ZOL-GA mucosal excretion, maximum” value [2, 7]?
A: 60.02 nmol

Q: With β-Zearalenol [β-ZOL] as the compound, how does the “detection of ZON metabolite” value ([2]; ZON 10 µM, 60 min) read?
A: too low to quantify

Q: Which “detection of ZON metabolite” value ([2]; ZON 10 µM, 60 min) does the source give for `C[C@H]1CCCC(=O)CCCCCc2cc(O)cc(O)c2C(=O)O1` [ZAN, Zearalanone] here?
A: too low to quantify

Reference: PMC7041979 (The Journal of Veterinary Medical Science, 2019)
